Measurements reported in paper PMC5508335 (Journal of Veterinary Internal Medicine, 2017).
Where two headings read alike, the source gives them in different places.

What was measured:
[1] = tested on: platelet function; assay: PFA-100 closure time, antiplatelet responder status; assay type: in vivo, dog
Procedure, shortened: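 Fifteen healthy dogs received PO aspirin 2 mg/kg/d, clopidogrel 2–3 mg/kg/d, or either drug combined with prednisone 2 mg/kg/d for 28 days. Responders were defined by PFA closure time: above 300 sec for aspirin, or more than 30% above baseline for clopidogrel. Responder status was compared among groups by Fisher's exact test, with P < 0.05 as significant.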

[2] = tested on: healthy dogs; assay: Endoscopy of upper gastrointestinal tract after 28 days of therapy; assay type: in vivo, dog; conditions: day 28; PO daily
Procedure, shortened: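 Fifteen healthy dogs were randomized to five PO regimens for 28 days: aspirin 2 mg/kg/d, clopidogrel 2–3 mg/kg/d, prednisone 2 mg/kg/d, prednisone plus aspirin, or prednisone plus clopidogrel. The upper gastrointestinal tract was then assessed.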

[3] = tested on: RBCs; assay: Lysis of canine RBCs by DMSO diluted in PBS; assay type: cell-based, dog
[4] = tested on: dogs with hypoadrenocorticism; assay type: in vivo, dog
[5] = tested on: New Zealand rabbits with dilated cardiomyopathy induced by doxorubicin; assay: Doxorubicin-induced dilated cardiomyopathy in New Zealand rabbits; assay type: in vivo, rabbit
[6] = tested on: healthy beagle dogs; conditions: oral administration, ref previous studies performed by these authors; cited from earlier work
[7] = tested on: equine neutrophils; assay: neutrophil respiratory burst, luminol chemoluminescence, opsonized zymosan; assay type: cell-based, horses; conditions: TX 0.5 to 20 μM; dose dependent
[8] = tested on: dogs with pulmonic stenosis; assay type: in vivo, dog
[9] = tested on: canine leukocytes; assay: LPS-stimulated leukocyte cytokine production in whole blood; assay type: cell-based, dog; conditions: 10^−7 M, 24 h
Procedure, shortened: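 Blood from eight healthy adult dogs was incubated with test compound (10−7 M) or control for 24 h. Leukocytes were then stimulated with LPS, and TNF and IL-10 production were measured by a canine-specific multiplex assay.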

[10] = tested on: platelet function (closure time)
[11] = tested on: platelet aggregation; conditions: cats with cardiovascular disease already receiving clopidogrel, n = 3
[12] = distribution of danofloxacin and tulathromycin in plasma, ISF and PELF by age; assay type: in vivo, calves; conditions: non‐linear mixed effect modeling
[13] = crossover study of IV dipyrone to control fever; assay type: in vivo, horses; conditions: single 30 mg/kg IV, 6 hours post administration, versus placebo
[14] = 2 mg/kg every 12 hours for 30 days

With CC(=O)Oc1ccccc1C(=O)O [A, aspirin] the “dogs classified as responders based on PFA closure times” value (“dogs classified as responders based” below) ([1]; day 14) was 2/3, the “dogs classified as responders based” value ([1]; day 28) was 1/3 and the “dogs with endoscopic lesions” value [2] was 1/3.

For C[S+](C)[O-] [DMSO], the “lysis of RBCs” value ([3]; 10, 20, 70 and 80% DMSO) was “no hemolysis”, the “lysis of RBCs” value ([3]; 30, 40 and 90% DMSO) was “mild hemolysis” and the “lysis of RBCs” value ([3]; 50 and 100% DMSO) was “moderate hemolysis”. The “lysis of RBCs” value ([3]; 60% DMSO (diluted in PBS)) was “marked hemolysis”.

For CC(C)(C)C(=O)OCC(=O)[C@H]1CC[C@H]2[C@@H]3CCC4=CC(=O)CC[C@]4(C)[C@H]3CC[C@]12C [DOCP], the “median time between the DOCP and CHF” value ([4]; 12 dogs, range 1-29 days) was 11 days and the “Median survival after the onset of CHF” value ([4]; HA/DOCP group) was 953 days.

With O=C(N/N=C/c1cccs1)c1ccc2c(c1)OCO2 [LASSBio 294] the “E'/A' ratio” value [5, 14] was under 1, the E/A ratio [5, 14] was under 1 and the “increase of FS” value ([5]; 2 mg/kg every 12 hours, n = 7, second week) was 35%. For the same compound, the “increase of shortening fraction” value [6] was 19.1%.

In the case of C[C@]12C=CC(=O)C=C1CC[C@@H]1[C@@H]2C(=O)C[C@@]2(C)[C@H]1CC[C@]2(O)C(=O)CO [P, prednisone], the “dogs with endoscopic lesions” value [2] was 1/3.

For CC/C(=C(\c1ccccc1)c1ccc(OCCN(C)C)cc1)c1ccccc1 [TX, Tamoxifen], the “neutrophil respiratory burst induced by opsonized zymosan” value [7] was “inhibits neutrophil respiratory burst”.

With CC(C)NCC(O)COc1ccc(CC(N)=O)cc1 (centres unmarked) [atenolol] the “maxPG, mean %change ± SD” value ([8]; 2–3 weeks post-atenolol 1–1.5 mg/kg q12) was −15% ± 9, the “heart rate, mean %change ± SD” value ([8]; 2–3 weeks post-atenolol 1–1.5 mg/kg q12, n = 18) was −17% ± 13 and the “Percent change in VTI ratio” value ([8]; post-atenolol) was 6% ± 12.

With Oc1ccc2c(c1)[C@@]13CCCC[C@@]1(O)[C@@H](C2)N(CC1CCC1)CC3 [butorphanol] the “heart rate, mean %change ± SD” value ([8]; 5 minutes post-butorphanol 0.2–0.25 mg/kg IV, n = 18 dogs) was −21% ± 16.

In the case of C=C1/C(=C\C=C2/CCC[C@]3(C)[C@@H]([C@H](C)CCCC(C)(C)O)CC[C@@H]23)C[C@@H](O)C[C@@H]1O [calcitriol], the “LPS-stimulated IL-10 production, mean±SD” value ([9]; control 551 ± 323) was 791 ± 386 pg/mL and the “LPS-stimulated leukocyte TNF production, mean±SD” value ([9]; eight dogs, control 1694 ± 1023) was 823 ± 862 pg/mL.

With COC(=O)[C@H](c1ccccc1Cl)N1CCc2sccc2C1 [clopidogrel] the “PFA-P2Y Closure Time” value ([10]; cats already receiving clopidogrel, n = 6) was over 300 s, the “PFA-P2Y Closure Time” value ([10]; test repeated while receiving clopidogrel, n = 1) was over 300 s and the “dogs classified as responders based” value ([1]; day 14) was 3/3. The “dogs classified as responders based” value ([1]; day 28) was 3/3, the “dogs with endoscopic lesions” value [2] was 0/3 and the “PW-AA %Aggregation” value [11] was 4–19%.

In the case of CN1C[C@@H]2C[C@H]1CN2c1cc2c(cc1F)c(=O)c(C(=O)O)cn2C1CC1 [danofloxacin], the “age as covariate in plasma concentration differences” value [12] was “not for danofloxacin treated calves”.

With Cc1c(N(C)CS(=O)(=O)O)c(=O)n(-c2ccccc2)n1C [dipyrone, Dipyrone] the control of fever [13] was “effectively controlled fever”.
